# Compound activity (PubChem BioAssay)
# In the library only some 2.5% were active in any assay of this set; here they are far more common.
# PAD4 inh: PAD4 (human) enzyme inhibition; AID 485272; 330,000 compounds, 0.41% hits; recombinant PAD4, RCA probe fluorescence polarization; Q9UM07; inhibition, % at 6.36 µM;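 active = percent inhibition above a cutoff equal to the mean of all tested compounds plus 3 SD, cut at about 15% in these data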;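 also: 0% = PAD4 with RCA probe and DMSO and 100% = probe without PAD4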
# Target sequence (Q9UM07 whole entry, looked up): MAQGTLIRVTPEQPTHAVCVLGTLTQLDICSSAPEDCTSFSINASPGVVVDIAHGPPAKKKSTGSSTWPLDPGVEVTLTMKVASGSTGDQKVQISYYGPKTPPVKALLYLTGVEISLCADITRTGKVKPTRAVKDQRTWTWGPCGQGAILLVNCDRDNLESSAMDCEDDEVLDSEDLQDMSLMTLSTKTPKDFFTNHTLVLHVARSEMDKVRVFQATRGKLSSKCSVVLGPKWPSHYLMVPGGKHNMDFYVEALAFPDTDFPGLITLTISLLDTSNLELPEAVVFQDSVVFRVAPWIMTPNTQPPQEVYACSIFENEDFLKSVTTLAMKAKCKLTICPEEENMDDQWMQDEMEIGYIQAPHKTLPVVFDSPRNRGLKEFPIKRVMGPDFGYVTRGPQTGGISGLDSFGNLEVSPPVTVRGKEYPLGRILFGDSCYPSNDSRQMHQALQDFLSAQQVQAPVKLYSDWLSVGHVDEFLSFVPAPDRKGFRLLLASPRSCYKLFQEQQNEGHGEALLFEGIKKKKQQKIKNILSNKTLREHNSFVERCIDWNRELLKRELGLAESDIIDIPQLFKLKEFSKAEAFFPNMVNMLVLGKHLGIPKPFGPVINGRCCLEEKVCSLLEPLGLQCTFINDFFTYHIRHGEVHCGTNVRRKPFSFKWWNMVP
# GSTO1 inh: GSTO1 inhibition, counter-screen for RBBP9 inhibitors | P78417 | recombinant GSTO1, activity-based probe fluorescence polarization | inhibition, % at 5.96 µM | 300,000 compounds, 1.1% hits | AID 1974;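 active = inhibition above the campaign mean inhibition plus 3 SD, cut at about 35% in these data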;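 also: 0% = GSTO1-1 with DMSO and 100% = wells lacking GSTO1-1 enzyme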
# PRMT1 FP inh: blocks human protein arginine methyltransferase 1; Q99873; recombinant PRMT1, activity-based probe fluorescence polarization; inhibition, % at 2.79 µM; 370,000 compounds, 1.3% hits; AID 652257;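 active = inhibition above about 21% made by adding two undisclosed values, limit read from the data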
# TDP2 inh: blocks human TDP2 phosphodiesterase activity. O95551. recombinant TDP2, T5PNP hydrolysis, p-nitrophenol absorbance 415 nm. inhibition, % at 12.8 µM. 370,000 compounds, 0.34% hits. AID 720702;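 active = inhibition above the mean of all tested compounds plus 3 SD, set per campaign, cut at about 25% in these data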;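 also: 0% = DMSO with enzyme and 100% = buffer with substrate but no TDP2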
#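 Material: recombinant human TDP2; quantity: TDP2 enzyme at 120 nM final; medium: Tris-HCl pH 7.5 with MgCl2; compound: single concentration, 12.8 µM nominal, with 1% DMSO; incubation: 2 h enzyme incubation at 37 °C; signal: epi absorbance; measure: percent inhibition; benchmarks: high control without enzyme, low control DMSO plus TDP2; repeats: singlicate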
# Fh CTSL1 inh: counter-screen for PFM18AAP inhibitors: inhibitors of F. hepatica cathepsin L1. recombinant F. hepatica cathepsin L1, Z-Leu-Arg-MCA fluorescence. inhibition, % at 5.96 µM. 300,000 compounds, 0.49% hits;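 active = inhibition above the mean of all tested compounds plus 3 SD, set per screening campaign, cut at about 17% in these data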;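 also: 0% = plate median of test compound wells and 100% = 1 µM Z-Phe-Ala-diazomethylketone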
# * hit, by the source's call; . = not tested or not shown.
SMILES,PAD4 inh,GSTO1 inh,PRMT1 FP inh,TDP2 inh,Fh CTSL1 inh
COc1cc(N2C(=O)C=CC2=O)c(OC)cc1Cl,-4.5,8.3,89.5*,10.3,0.7
O=C1N=c2ccccc2=C1c1c(O)n(-c2cccc(F)c2)[nH]c1=O,-2.0,3.3,21.2*,8.4,-2.0
O=C(OCCN1CCN(C2CN(Cc3cn(Cc4ccccc4C(F)(F)F)nn3)S(=O)(=O)C2)CC1)c1cc2ccccc2o1 (stereo unspecified),.,.,-1.1,-4.2,.
CCOC(=O)CNc1nc(C#N)nc(N2CCOCC2)n1,7.3,4.0,1.3,5.1,22.8*
CCCn1c2ccc(C)cc2c2nnc(SCCN3CCOCC3)nc21,-3.3,-1.7,12.9,-18.2,0.7
Cc1csc(N/N=C/c2ccc([N+](=O)[O-])cc2)n1,1.4,-3.1,9.5,-5.0,-2.1
CC(C)(C)n1nnnc1C(c1cccc(C(F)(F)F)c1)N1CCOCC1 (stereo unspecified),0.8,0.9,-3.2,-11.4,-0.4
NS(=O)(=O)c1ccccc1,-2.7,1.6,2.4,-21.1,-1.3
O=c1cc(CSc2nc(NCc3ccccc3)c3ccccc3n2)nc2ccc(Cl)cn12,5.2,41.6*,-0.8,10.7,-3.9
CC/C(=N/Nc1ccc(Cl)cc1)c1cnnc(SC)n1,-1.6,50.5*,-0.4,7.2,-1.6
CC(C(=O)N1CCN(Cc2ccc3c(c2)OCO3)CC1)c1ccc([N+](=O)[O-])cc1 (stereo unspecified),-21.3,3.9,0.9,1.7,18.0*
CCCCNC(=O)[C@H]1C[C@H]1[C@@H](O)[C@H](CO)NC(=O)[C@H](CC(C)C)NC(=O)OC(C)(C)C,-0.6,-1.1,.,.,43.6*
COc1cc(C=Nn2c(-c3cc(-c4ccccc4)n[nH]3)n[nH]c2=S)ccc1OC(C)=O,.,.,32.9*,4.7,.
CCOP(=O)(OCC)c1ccc2c(c1)C(=O)c1ccccc1-2,.,.,1.1,4.4,.
Brc1ccc(-c2nc(-c3ccncc3)no2)cc1,-2.0,-10.1,0.9,7.3,-4.8
CCC(NC(=O)NCc1ccccc1)(C(F)(F)F)C(F)(F)F,4.2,-2.0,-1.5,-3.9,-1.1
O=C(NCCc1ccccc1)OCc1cn(Cc2ccccc2F)nn1,.,.,-4.8,-3.7,.
COC(=O)CN(C#N)c1nc(NC(C)C)nc(OC)n1,3.5,6.8,-1.3,6.3,80.5*
CCC(=O)NC1=C(Cl)C(=O)C(NC(=O)CC)=C(Cl)C1=O,.,.,90.2*,7.8,.
O=C(CNC(=O)c1ccc(Br)cc1)NCC(=O)OCC(=O)c1ccc([N+](=O)[O-])cc1,-0.4,18.4,23.3*,0.5,-1.1
O=C(NNc1nc2ccccc2s1)Nc1ccc(Cl)c(Cl)c1,6.6,-14.8,22.8*,-7.6,-2.1
Cc1cccc(C2Nc3cccc4cccc(c34)N2)c1,-1.4,36.5*,7.7,-8.2,-5.6
O=C(NC1CCCCN(Cc2cccc(C(F)(F)F)c2)C1=O)c1ccc(Cl)c(Cl)c1 (stereo unspecified),.,.,0.9,3.8,.
Cc1ccccc1NS(=O)(=O)c1ccc(C(=O)N2CCC2)cc1,-3.7,8.6,-4.6,-9.8,18.6*
Cc1cccc(C=CC(=O)c2ccccc2)c1,.,.,2.4,4.1,.
SMILES,PAD4 inh,GSTO1 inh,PRMT1 FP inh,TDP2 inh,Fh CTSL1 inh
O=C(Nc1nc(-c2cccs2)c(-c2ccccc2)s1)c1ccco1,1.5,-11.3,-0.8,-4.0,3.0
Cc1ccc(CNc2ncnc3ccc(-c4ccc(CO)o4)cc23)o1,.,.,24.7*,-4.3,.
Cc1cc(=O)oc2cc(NC(=O)c3cccc(S(=O)(=O)N(C)C)c3)ccc12,-0.6,-1.5,-4.4,7.5,-3.3
O=C(O)/C=C/C(=O)Nc1c(F)cccc1F,1.3,10.1,22.1*,18.4,-0.1
CCOC(=O)CN(C#N)c1nc(C)cc(C)n1,0.3,6.7,-1.3,-0.3,19.5*
COC(=O)C(NC(=O)CN1C(=O)c2ccccc2C1=O)c1ccc(O)c(OC)c1 (stereo unspecified),3.4,9.1,-3.2,-8.7,17.0*
O=C(CNC(=O)c1ccco1)OCN1C(=O)c2ccccc2C1=O,-0.9,36.6*,3.6,-9.0,28.2*
CCCOP(=O)(c1ccc(N(C)C)cc1)C(Nc1ccccc1)c1ccc(C)cc1 (stereo unspecified),4.4,0.3,3.8,0.5,20.7*
CC[C@@H](CCC(=O)N(c1ccccc1)c1ccccc1)c1ccc(C)cc1,.,.,-3.0,3.3,.
CC(C)(C)c1ccc(C(=O)Nc2cc(Cl)ccc2C(=O)O)cc1,.,.,-5.3,0.1,.
CCN(c1ccccc1)c1nc(C#N)nc(N(CC)c2ccccc2)n1,-1.6,1.3,0.4,-0.6,29.6*
Oc1ccc(/C=N/N2CCN(C3c4ccccc4-c4ccccc43)CC2)cc1O,7.9,44.3*,3.8,-11.1,2.1
